Assay results: ChEMBL document CHEMBL1212913, “Quinazolin-4-one derivatives: A novel class of noncompetitive NR2C/D subunit-selective N-methyl-D-aspartate receptor antagonists” (J Med Chem, 2010); call rule not given here
pIC50: −log10 of the molar value.

Legend:
[1] = target: Glutamate NMDA receptor; Grin1/Grin2b (Rattus norvegicus, UniProt P35439+Q00960); assay: Antagonist activity at rat recombinant NR1-NR2B receptor expressed in Xenopus oocytes at holding potential of -40mV by two-electrode voltage-clamp electrophysiology; type: functional, cell-based, Oocyte; settings: for pIC50: read-out: IC50
How it was run: (§1)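 Oocytes expressing rat NR1-1a with NR2A, NR2B, NR2C or NR2D, clamped at −40 mV in Ba2+/HEPES recording solution pH 7.4, 23°C. Current evoked by 100 μM glutamate plus 30 μM glycine. Final DMSO 0.05-0.5%, 5-7 inhibitor concentrations, ≥4 oocytes each. IC50 from Hill fit of normalized mean composite data. […] Some NR2A oocytes given BAPTA-AM or K-BAPTA.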

[2] = target: Ionotropic glutamate receptor NMDA 1/2D (Rattus norvegicus, UniProt P35439+Q62645); assay: Antagonist activity at rat recombinant NR1-NR2D receptor expressed in Xenopus oocytes at holding potential of -40mV by two-electrode voltage-clamp electrophysiology; type: functional, cell-based, Oocyte
How it was run: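 Oocytes expressing rat NR1-1a with NR2A, NR2B, NR2C or NR2D, clamped at −40 mV in Ba2+/HEPES recording solution pH 7.4, 23°C. Current evoked by 100 μM glutamate plus 30 μM glycine. Final DMSO 0.05-0.5%, 5-7 inhibitor concentrations, ≥4 oocytes each. IC50 from Hill fit of normalized mean composite data. Some NR2A oocytes given BAPTA-AM or K-BAPTA.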

Glutamate receptor 1 = Glutamate receptor 1 (Rattus norvegicus, UniProt P19490); assay: Antagonist activity at rat recombinant GLuR1 expressed in Xenopus oocytes assessed as inhibition of glutamate-induced current by two-electrode voltage-clamp electrophysiology; type: functional, cell-based, Oocyte
How it was run: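 Two-electrode voltage clamp at −40 mV on Xenopus oocytes expressing rat GluR1, perfused with 90 NaCl, 1.0 KCl, 0.5 BaCl2, 0.005 EDTA, 10 HEPES (mM), pH 7.4, 23°C; activated by 100 μM glutamate. From 20 mM DMSO stocks, 5-7 concentrations, ≥4 oocytes each. Hill fit to mean composite curves normalized to control, minimum usually fixed at 0. Response >75% at 100 μM reported as >300 μM.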

[3] = target: Glutamate NMDA receptor; Grin1/Grin2a (Rattus norvegicus, UniProt P35439+Q00959); assay: Antagonist activity at rat recombinant NR1-NR2A receptor expressed in Xenopus oocytes at holding potential of -40mV by two-electrode voltage-clamp electrophysiology; type: functional, cell-based, Oocyte; settings: for pIC50: read-out: IC50; how it was run: as §1
[4] = target: Glutamate NMDA receptor; Grin1/Grin2c (Rattus norvegicus, UniProt P35439+Q00961); assay: Antagonist activity at rat recombinant NR1-NR2C receptor expressed in Xenopus oocytes at holding potential of -40mV by two-electrode voltage-clamp electrophysiology; type: functional, cell-based, Oocyte; how it was run: as §1
Rattus norvegicus [5] = species: Rattus norvegicus; assay: Selectivity ratio of IC50 for rat recombinant NR1-NR2A receptor to IC50 for rat recombinant NR1-NR2D receptor
How it was run: (§2)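 Ratio of fitted IC50 values, either NR2A/NR2D or GluR1/NR2D, from two-electrode voltage-clamp Hill fits in oocytes. Where noted, calculated from IC50 values rounded to the nearest μM.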

Rattus norvegicus [6] = species: Rattus norvegicus; assay: Selectivity ratio of IC50 for rat recombinant GLuR1 to IC50 for rat recombinant NR1-NR2D receptor; how it was run: as §2

Chain of Glutamate receptor 1 (P19490 whole entry, the tested form may be a part): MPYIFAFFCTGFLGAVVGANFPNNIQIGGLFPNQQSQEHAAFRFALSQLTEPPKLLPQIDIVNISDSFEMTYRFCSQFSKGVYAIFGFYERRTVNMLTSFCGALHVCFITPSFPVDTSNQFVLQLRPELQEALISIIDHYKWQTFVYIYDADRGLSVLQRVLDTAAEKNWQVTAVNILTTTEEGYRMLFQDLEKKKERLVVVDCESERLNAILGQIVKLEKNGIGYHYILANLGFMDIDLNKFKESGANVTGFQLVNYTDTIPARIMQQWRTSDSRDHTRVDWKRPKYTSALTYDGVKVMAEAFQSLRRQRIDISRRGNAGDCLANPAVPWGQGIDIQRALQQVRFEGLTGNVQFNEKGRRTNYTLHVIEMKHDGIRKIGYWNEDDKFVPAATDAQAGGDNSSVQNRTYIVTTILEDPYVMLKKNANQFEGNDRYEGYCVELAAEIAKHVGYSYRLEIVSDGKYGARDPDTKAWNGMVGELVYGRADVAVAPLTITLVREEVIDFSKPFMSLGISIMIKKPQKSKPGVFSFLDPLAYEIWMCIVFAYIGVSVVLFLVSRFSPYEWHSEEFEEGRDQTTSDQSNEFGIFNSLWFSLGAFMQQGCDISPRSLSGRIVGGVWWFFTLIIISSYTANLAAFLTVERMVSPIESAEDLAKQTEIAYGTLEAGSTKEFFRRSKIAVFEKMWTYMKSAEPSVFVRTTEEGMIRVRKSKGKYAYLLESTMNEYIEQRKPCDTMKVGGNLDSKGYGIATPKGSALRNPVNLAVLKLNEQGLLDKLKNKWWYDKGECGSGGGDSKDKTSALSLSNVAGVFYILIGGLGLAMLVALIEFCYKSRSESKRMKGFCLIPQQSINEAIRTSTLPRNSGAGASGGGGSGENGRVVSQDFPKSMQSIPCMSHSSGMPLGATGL
Chain of Ionotropic glutamate receptor NMDA 1/2D (Q62645 whole entry, other chains not shown): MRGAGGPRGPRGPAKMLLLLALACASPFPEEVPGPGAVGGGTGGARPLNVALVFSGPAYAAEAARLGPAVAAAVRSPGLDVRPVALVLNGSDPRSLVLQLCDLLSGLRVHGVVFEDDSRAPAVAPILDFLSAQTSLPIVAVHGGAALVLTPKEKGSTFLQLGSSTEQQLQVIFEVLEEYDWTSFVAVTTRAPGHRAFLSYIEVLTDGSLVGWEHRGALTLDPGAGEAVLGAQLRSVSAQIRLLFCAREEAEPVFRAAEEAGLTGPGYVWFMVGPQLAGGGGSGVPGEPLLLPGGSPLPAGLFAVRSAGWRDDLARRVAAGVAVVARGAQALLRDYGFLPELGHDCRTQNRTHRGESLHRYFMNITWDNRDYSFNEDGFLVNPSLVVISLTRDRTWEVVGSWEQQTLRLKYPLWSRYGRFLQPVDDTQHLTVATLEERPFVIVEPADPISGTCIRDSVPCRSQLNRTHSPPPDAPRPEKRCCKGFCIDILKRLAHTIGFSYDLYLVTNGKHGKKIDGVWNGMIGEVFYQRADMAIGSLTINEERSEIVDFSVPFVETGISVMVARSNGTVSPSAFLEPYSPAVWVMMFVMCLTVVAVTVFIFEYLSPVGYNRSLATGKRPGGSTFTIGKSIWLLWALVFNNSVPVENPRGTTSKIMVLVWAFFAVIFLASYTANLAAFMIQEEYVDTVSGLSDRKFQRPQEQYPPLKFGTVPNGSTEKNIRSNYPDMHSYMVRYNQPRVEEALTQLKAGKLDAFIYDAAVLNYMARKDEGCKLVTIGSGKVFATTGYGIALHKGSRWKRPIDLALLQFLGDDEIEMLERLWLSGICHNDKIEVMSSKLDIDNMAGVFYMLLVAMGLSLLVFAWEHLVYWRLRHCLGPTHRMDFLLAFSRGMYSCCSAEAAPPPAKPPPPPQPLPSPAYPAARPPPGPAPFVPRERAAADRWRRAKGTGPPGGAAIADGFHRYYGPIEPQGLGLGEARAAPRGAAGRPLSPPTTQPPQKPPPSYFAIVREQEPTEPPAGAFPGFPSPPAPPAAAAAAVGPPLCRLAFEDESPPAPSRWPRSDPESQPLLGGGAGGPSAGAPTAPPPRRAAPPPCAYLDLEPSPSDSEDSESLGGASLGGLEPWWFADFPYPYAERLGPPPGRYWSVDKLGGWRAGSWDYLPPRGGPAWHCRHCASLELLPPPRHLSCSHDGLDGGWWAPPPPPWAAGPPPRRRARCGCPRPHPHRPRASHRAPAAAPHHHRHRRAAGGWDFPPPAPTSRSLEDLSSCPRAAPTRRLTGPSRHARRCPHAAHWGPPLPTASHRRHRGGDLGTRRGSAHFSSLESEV
Chain of Glutamate NMDA receptor; Grin1/Grin2b (Q00960 whole entry, other chains not shown): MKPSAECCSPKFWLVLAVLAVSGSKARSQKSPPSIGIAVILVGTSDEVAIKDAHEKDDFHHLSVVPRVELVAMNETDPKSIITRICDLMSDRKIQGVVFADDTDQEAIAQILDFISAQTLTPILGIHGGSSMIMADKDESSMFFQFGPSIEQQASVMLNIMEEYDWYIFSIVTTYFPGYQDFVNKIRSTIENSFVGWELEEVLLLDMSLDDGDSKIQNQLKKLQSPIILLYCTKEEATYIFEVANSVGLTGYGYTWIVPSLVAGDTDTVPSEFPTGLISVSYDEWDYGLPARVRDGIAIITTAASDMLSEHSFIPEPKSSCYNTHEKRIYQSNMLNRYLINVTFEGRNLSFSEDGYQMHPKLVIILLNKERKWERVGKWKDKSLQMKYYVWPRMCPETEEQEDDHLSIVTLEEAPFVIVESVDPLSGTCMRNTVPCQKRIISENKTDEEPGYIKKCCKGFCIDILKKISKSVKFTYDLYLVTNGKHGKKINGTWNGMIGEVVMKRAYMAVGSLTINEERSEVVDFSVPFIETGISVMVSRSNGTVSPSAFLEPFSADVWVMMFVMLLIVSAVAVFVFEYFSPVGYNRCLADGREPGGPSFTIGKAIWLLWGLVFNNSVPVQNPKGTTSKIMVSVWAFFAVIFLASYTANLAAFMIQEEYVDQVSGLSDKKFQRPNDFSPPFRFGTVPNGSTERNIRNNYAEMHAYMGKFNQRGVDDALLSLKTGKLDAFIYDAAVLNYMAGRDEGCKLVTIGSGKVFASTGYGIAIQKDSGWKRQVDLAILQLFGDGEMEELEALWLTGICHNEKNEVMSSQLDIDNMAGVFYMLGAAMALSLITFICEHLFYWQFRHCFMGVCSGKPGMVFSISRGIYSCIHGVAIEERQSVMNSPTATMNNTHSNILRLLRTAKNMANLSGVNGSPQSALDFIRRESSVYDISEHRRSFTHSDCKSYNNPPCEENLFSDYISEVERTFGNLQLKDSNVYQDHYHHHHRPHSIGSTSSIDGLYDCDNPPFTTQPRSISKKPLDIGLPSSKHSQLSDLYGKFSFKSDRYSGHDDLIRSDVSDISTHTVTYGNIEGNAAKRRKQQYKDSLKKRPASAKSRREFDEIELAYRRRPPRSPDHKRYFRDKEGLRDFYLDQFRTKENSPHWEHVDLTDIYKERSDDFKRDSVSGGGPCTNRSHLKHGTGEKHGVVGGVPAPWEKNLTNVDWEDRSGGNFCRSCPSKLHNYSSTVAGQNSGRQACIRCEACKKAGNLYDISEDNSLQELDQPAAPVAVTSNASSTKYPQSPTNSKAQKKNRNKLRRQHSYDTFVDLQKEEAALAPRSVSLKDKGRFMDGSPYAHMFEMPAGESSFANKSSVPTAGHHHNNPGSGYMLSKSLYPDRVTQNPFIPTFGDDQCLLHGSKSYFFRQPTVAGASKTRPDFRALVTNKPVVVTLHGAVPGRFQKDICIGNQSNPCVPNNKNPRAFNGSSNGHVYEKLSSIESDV
Chain of Glutamate NMDA receptor; Grin1/Grin2c (Q00961 whole entry, other chains not shown): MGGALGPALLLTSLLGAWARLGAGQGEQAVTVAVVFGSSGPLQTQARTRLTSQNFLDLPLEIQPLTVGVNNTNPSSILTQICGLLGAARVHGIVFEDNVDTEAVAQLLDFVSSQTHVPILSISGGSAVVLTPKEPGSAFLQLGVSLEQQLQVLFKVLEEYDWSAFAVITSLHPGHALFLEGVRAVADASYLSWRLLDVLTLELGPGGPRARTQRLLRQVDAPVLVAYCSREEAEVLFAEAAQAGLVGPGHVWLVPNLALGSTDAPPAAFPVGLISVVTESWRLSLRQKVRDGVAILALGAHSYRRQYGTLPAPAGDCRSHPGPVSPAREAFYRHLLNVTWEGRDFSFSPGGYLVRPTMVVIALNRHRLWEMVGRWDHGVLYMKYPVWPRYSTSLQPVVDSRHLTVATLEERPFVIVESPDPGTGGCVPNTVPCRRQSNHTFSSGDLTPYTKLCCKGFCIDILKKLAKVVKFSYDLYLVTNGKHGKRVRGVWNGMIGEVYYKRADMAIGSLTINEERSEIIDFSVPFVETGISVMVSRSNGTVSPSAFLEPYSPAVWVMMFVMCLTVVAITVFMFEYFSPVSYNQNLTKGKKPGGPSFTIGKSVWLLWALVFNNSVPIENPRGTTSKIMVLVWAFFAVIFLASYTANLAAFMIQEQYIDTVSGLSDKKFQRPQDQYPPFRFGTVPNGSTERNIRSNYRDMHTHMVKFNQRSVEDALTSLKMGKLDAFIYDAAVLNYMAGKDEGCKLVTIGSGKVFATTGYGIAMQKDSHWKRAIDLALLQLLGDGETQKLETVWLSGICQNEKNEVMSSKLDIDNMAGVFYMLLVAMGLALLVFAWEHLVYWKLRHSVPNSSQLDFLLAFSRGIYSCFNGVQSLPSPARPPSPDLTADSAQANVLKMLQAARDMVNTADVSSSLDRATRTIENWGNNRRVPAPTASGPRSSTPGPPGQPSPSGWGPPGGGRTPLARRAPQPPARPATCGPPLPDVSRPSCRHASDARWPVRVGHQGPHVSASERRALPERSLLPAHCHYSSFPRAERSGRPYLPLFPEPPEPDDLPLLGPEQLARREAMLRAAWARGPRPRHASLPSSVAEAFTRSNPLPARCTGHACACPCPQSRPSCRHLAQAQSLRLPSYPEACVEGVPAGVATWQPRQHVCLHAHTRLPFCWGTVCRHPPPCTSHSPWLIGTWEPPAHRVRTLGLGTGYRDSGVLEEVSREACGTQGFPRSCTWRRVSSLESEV

SMILES	pIC50 [1]	pIC50 [2]	pIC50 (Glutamate receptor 1)	pIC50 [3]	pIC50 [4]	Ratio IC50 (Rattus norvegicus [5])	Ratio IC50 (Rattus norvegicus [6])	IC50 ([1]; oocyte)	IC50 ([3]; oocyte)
O=C(O)c1ccc(-n2c(/C=C/c3ccccc3C(F)(F)F)nc3ccccc3c2=O)cc1	< 3.52	4.55	< 3.52						
O=C(O)c1ccc(-n2c(/C=C/c3cccc([N+](=O)[O-])c3)nc3cccc(Cl)c3c2=O)cc1	3.96	4.85	< 3.52	< 3.52	4.66				
Cc1cccc(/C=C/c2nc3ccccc3c(=O)n2-c2ccc(C(=O)O)cc2)c1	4.47	4.74	< 3.52	4.68		1			
O=C(O)c1ccc(-n2c(/C=C/c3ccc([N+](=O)[O-])cc3)nc3ccc(I)cc3c2=O)cc1	< 3.52	6.00	< 3.52	< 3.52	5.70	> 150			
O=C(O)c1ccc(-n2c(/C=C/c3ccc(C(F)(F)F)cc3)nc3ccccc3c2=O)cc1	4.26	4.82	3.63	4.21		4	16		
O=C(O)c1ccc(-n2c(/C=C/c3cccc([N+](=O)[O-])c3)nc3cc4c(cc3c2=O)OCO4)cc1	3.79	4.44	< 3.52	3.95	4.40	3			
Cc1ccc(-n2c(/C=C/c3cccnc3)nc3ccc(I)cc3c2=O)cc1	< 3.52	< 3.52	< 3.52	< 3.52	< 3.52		1		
O=C(O)c1ccc(-n2c(/C=C/c3cccc([N+](=O)[O-])c3)nc3ccc(F)cc3c2=O)cc1	4.48	5.15	5.15	4.44		5	1		
COc1ccc2nc(/C=C/c3cccc(C(=O)O)c3)n(-c3ccc(C(=O)O)cc3)c(=O)c2c1	< 3.52	3.88	< 3.52	< 3.52	< 3.52				
Cc1ccc(/C=C/c2nc3ccccc3c(=O)n2-c2ccc(C(=O)O)cc2)cc1	3.86	4.77	< 3.52	4.39		2			
O=C(O)c1ccc(-n2c(/C=C/c3cccc([N+](=O)[O-])c3)nc3ccc([N+](=O)[O-])cc3c2=O)cc1		4.05	< 3.52		3.69			Not Active	Not Active
COc1ccccc1/C=C/c1nc2ccccc2c(=O)n1-c1ccc(C(=O)O)cc1	4.29	4.80	4.42	4.06		6	2		
O=C(O)c1ccc(-n2c(/C=C/c3ccc4ccccc4c3)nc3ccccc3c2=O)cc1	4.51	5.22	< 3.52	4.68	4.85	4			
Cc1nc2ccc(I)cc2c(=O)n1-c1ccc(C(=O)O)cc1	< 3.52	< 3.52	< 3.52	< 3.52	< 3.52		1		
O=c1c2ccccc2nc(/C=C/c2cccc([N+](=O)[O-])c2)n1-c1ccccc1	< 3.52	< 3.52	< 3.52	< 3.52	< 3.52		1		
O=C(O)c1ccc(-n2c(/C=C/c3ccc(O)cc3)nc3ccccc3c2=O)cc1	4.46	4.44	3.96	4.42		1	3		
Cc1ccc2nc(CCc3ccccc3)n(-c3ccc(C(=O)O)cc3)c(=O)c2c1	4.11	3.55	< 3.52	< 3.52	3.74				
COc1ccc2nc(/C=C/c3ccc([N+](=O)[O-])cc3)n(-c3ccc(C(=O)O)cc3)c(=O)c2c1	3.69	5.15	< 3.52	3.71	4.89	28			

SMILES	pIC50 [1]	pIC50 [2]	pIC50 (Glutamate receptor 1)	pIC50 [3]	pIC50 [4]	Ratio IC50 (Rattus norvegicus [5])	Ratio IC50 (Rattus norvegicus [6])	IC50 ([1]; oocyte)	IC50 ([3]; oocyte)
O=C(O)c1ccc(-n2c(/C=C/c3ccccc3)nc3ccccc3c2=O)cc1	4.07	4.48	4.60	4.08		3	1		
O=C(O)COc1ccc(/C=C/c2nc3ccccc3c(=O)n2-c2ccc(C(=O)O)cc2)cc1	< 3.52	< 3.52	< 3.52	< 3.52	< 3.52		1		
COc1cccc(/C=C/c2nc3ccccc3c(=O)n2-c2ccc(C(=O)O)cc2)c1	4.44	5.05	4.57	4.62		3	3		
O=C(O)c1ccc(-n2c(/C=C/c3cccc([N+](=O)[O-])c3)nc3ccc(Cl)cc3c2=O)cc1						16	7		
O=C(O)c1ccc(-n2c(/C=C/c3ccccc3O)nc3ccccc3c2=O)cc1	4.74	4.74	4.44	4.70		1	2		
COc1ccc2nc(/C=C/c3cccc([N+](=O)[O-])c3)n(-c3ccc(C(N)=O)cc3)c(=O)c2c1	4.09	< 3.52	< 3.52	< 3.52	4.24		1		
C=CCOc1ccc(/C=C/c2nc3ccccc3c(=O)n2-c2ccc(C(=O)O)cc2)cc1	3.84	4.52	< 3.52	< 3.52	3.95				
O=C(O)c1ccc(/C=C/c2nc3ccccc3c(=O)n2-c2ccc(C(=O)O)cc2)cc1	< 3.52	< 3.52	< 3.52	< 3.52	< 3.52		1		
COc1ccc(/C=C/c2nc3ccccc3c(=O)n2-c2ccc(C(=O)O)cc2)cc1	4.01	4.51	3.60	4.00		3	8		
O=C(O)c1ccc(-n2c(/C=C/c3ccc([N+](=O)[O-])cc3)nc3c(Cl)cc(Cl)cc3c2=O)cc1	< 3.52	5.22	< 3.52	< 3.52	5.05				
COc1ccc2nc(/C=C/c3cccc([N+](=O)[O-])c3)n(-c3ccc(C#N)cc3)c(=O)c2c1	< 3.52	< 3.52	< 3.52	< 3.52	< 3.52		1		
O=C(O)c1ccc(-n2c(/C=C/c3ccc4c(c3)OCCO4)nc3ccccc3c2=O)cc1	3.58	4.80	< 3.52	< 3.52	4.59				
O=c1c2cc(I)ccc2nc(/C=C/c2cccnc2)n1-c1cccc([N+](=O)[O-])c1	< 3.52	< 3.52	< 3.52	< 3.52	< 3.52		1		
Cc1cccc(-n2c(/C=C/c3cccnc3)nc3ccc(I)cc3c2=O)c1	< 3.52	< 3.52	< 3.52	< 3.52	3.62		1		
COc1ccc2nc(/C=C/c3ccc([N+](=O)[O-])cc3)n(-c3cccc(C(=O)O)c3)c(=O)c2c1	3.62	4.80	< 3.52	3.62	4.68	15			
O=C(O)c1cccc(-n2c(/C=C/c3ccc([N+](=O)[O-])cc3)nc3ccc(I)cc3c2=O)c1	3.55	5.10	< 3.52	< 3.52	5.05				
COc1ccc(-n2c(/C=C/c3cccnc3)nc3ccc(I)cc3c2=O)cc1	< 3.52	< 3.52	< 3.52	< 3.52	< 3.52		1		
N#Cc1ccc(/C=C/c2nc3ccccc3c(=O)n2-c2ccc(C(=O)O)cc2)cc1	3.97	4.47	< 3.52	4.03	4.55	3			
